Laboratory results published in ChEMBL document CHEMBL5385869, “Novel 4-aminoquinolines: Synthesis, inhibition of the Mycobacterium tuberculosis enoyl-acyl carrier protein reductase, antitubercular activity, SAR, and preclinical evaluation” (Eur J Med Chem, 2023).
Calls of active or inactive are those of the source. The rule behind the calls is not given here.

What was measured:
Acinetobacter baumannii = test: Antibacterial activity against multidrug-resistant Acinetobacter baumannii clinical isolates assessed as inhibition of bacterial growth at 20 uM by broth microdilution method; assay type: functional, organism-based
In short: (§1)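 Broth microdilution in triplicate against a small bacterial panel, with compounds tested at 20 μM for growth inhibition.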

Staphylococcus aureus = test: Antibacterial activity against Staphylococcus aureus ATCC 25923 assessed as inhibition of bacterial growth at 20 uM by broth microdilution method; assay type: functional, organism-based; in short: as §1
[1] = molecular target: T1, Enoyl-[acyl-carrier-protein] reductase [NADH] (Mycobacterium tuberculosis, UniProt P9WGR1); test: Competitive inhibition of Mycobacterium tuberculosis InhA using varying concentrations of DD-CoA as substrate assessed as inhibition constant for enzyme-inhibitor binary complex in presence of NADH by Lineweaver-Burk plot analysis
T1 sequence (P9WGR1 whole entry): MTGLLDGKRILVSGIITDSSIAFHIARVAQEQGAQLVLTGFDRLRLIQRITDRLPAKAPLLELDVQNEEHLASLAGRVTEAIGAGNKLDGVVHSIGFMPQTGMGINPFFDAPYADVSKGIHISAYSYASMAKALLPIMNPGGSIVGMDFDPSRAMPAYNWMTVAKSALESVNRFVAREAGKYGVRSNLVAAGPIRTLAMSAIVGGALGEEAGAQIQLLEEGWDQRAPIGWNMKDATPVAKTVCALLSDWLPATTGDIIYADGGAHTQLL
In short: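 Steady-state kinetics with recombinant MtInhA in 100 mM Pipes pH 7.0 at 25 °C. NADH fixed at 60 μM, DD-CoA varied 15–135 μM, inhibitor at fixed-varied levels of 0.2–4 μM. Kis is fitted to the competitive inhibition equation.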

[2] = Metabolic stability in rat liver microsomes assessed as intrinsic clearance at 2 uM measured upto 30 mins by HPLC/MS/MS analysis; assay type: ADME, Microsome; settings: read-out: CLH
In short: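 Compounds at 2 μM incubated at 37 °C with 1 mg/mL rat liver microsomes containing NADPH. Parent compound consumption followed over time.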

[3] = Permeability of compound at 10 uM measured after 5 hrs by PAMPA assay; assay type: ADME; settings: read-out: permeability
In short: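 PAMPA: compounds at 10 μM in 2% DMSO added to a pH 7.4 donor phase, 5 h at room temperature. Receptor-side concentration (pH 7.4) measured to derive permeation rate. Alprenolol is the analytical control.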

[4] = molecular target: T2, Enoyl-[acyl-carrier-protein] reductase [NADH] (Mycobacterium tuberculosis) (UniProt P9WGR1); test: Binding affinity to Mycobacterium tuberculosis InhA assessed as change in entropy at 250 uM in presence of NADH by fluorescence spectroscopy
T2 sequence (whole entry): T1 sequence (P9WGR1 whole entry)

[5] = molecular target: T2, Enoyl-[acyl-carrier-protein] reductase [NADH] (Mycobacterium tuberculosis); test: Binding affinity to Mycobacterium tuberculosis InhA assessed as change in enthalpy at 250 uM in presence of NADH by fluorescence spectroscopy
[6] = Cytotoxicity against human HepG2 cells assessed as reduction in cell viability incubated for 72 hrs by MTT assay; assay type: toxicity, cell-based
In short: (§2)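 Cells grown in DMEM with 10% FBS. HepG2 seeded at 4 × 10³ and Vero at 2 × 10³ cells/well, 24 h before dosing. Compounds at 1, 5 and 20 μM in 1% DMSO for 72 h at 37 °C, 5% CO2. MTT readout: 5 mg/mL reagent for 4 h, absorbance at 595 nm. Neutral red readout: 25 μg/mL dye for 3 h, then acid-ethanol desorb. Viability is expressed relative to 1% DMSO controls.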

[7] = molecular target: T1, Enoyl-[acyl-carrier-protein] reductase [NADH]; test: Inhibition of Mycobacterium tuberculosis InhA-catalysed chemical reaction in presence of NADH measured for 1 min by UV/Visible spectrophotometry
In short: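 Recombinant MtInhA reaction at 25 °C in 100 mM Pipes pH 7.0, started by adding 2.2 μM enzyme and followed for 1 min. Substrate is DD-CoA, made from 2-trans-dodecenoic acid and CoA.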

[8] = Cytotoxicity against African green monkey Vero cells assessed as reduction in cell viability incubated for 72 hrs by MTT assay; assay type: toxicity, cell-based; settings: chlorocebus sabaeus; in short: as §2
[9] = Selectivity index, ratio of CC50 for human HepG2 cells by neutral red uptake assay to MIC for pan-sensitive Mycobacterium tuberculosis H37Rv ATCC 27294; assay type: toxicity; settings: read-out: Selectivity Index
[10] = Cytotoxicity against human HepG2 cells assessed as reduction in cell viability incubated for 72 hrs by neutral red uptake assay; assay type: toxicity, cell-based; in short: as §2
[11] = Selectivity index, ratio of CC50 for African green monkey Vero cells by MTT assay to MIC for pan-sensitive Mycobacterium tuberculosis H37Rv ATCC 27294; assay type: toxicity, cell-based; settings: read-out: Selectivity Index
[12] = Toxicity in mouse assessed as effect on body weight at 300 mg/kg administered as single dose and measured for 14 days; assay type: organism-based; settings: in vivo, 336 h, time 14 day
In short: (§3)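 Acute oral toxicity study. At day 14 the animals were euthanized, and kidneys, liver and spleen were weighed and inspected macroscopically.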

[13] = tested on: Mycobacterium tuberculosis; test: Bacteriostatic activity in Mycobacterium tuberculosis H37Rv ATCC 27294 infected in CF-1 mouse assessed as reduction in bacterial growth in lungs at 300 to 450 uM/kg, po administered daily for 14 days starting from 7 days post infection; assay type: functional, organism-based; settings: dose 300-450 µM/Kg, time 14.0 day
In short: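 Mice treated by gavage from 7 days post-infection for 14 days, daily, at 300 or 450 μM/kg. Lungs and spleen homogenized in saline and plated for CFU. Comparisons are against vehicle and early-control groups.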

[14] = molecular target: T1, Enoyl-[acyl-carrier-protein] reductase [NADH]; test: Binding affinity to Mycobacterium tuberculosis InhA assessed as dissociation constant at 250 uM at 30 degreeC in presence of NADH by fluorescence spectroscopy
In short: (§4)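 Titration of pre-formed MtInhA:NADH complex (2 mL of 3 μM enzyme with 20 μM NADH), adding microliter aliquots of 250 μM ligand stock with dilution kept ≤1%. Intrinsic fluorescence read at 295 nm excitation, 310–500 nm emission. Temperatures 15, 20, 25 and 30 °C. KD is fitted to a hyperbolic isotherm. ΔH°, ΔS° and ΔG° come from van't Hoff analysis of KD across temperatures.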

[15] = Toxicity in mouse assessed as effect on spleen weight at 300 mg/kg administered as single dose and measured for 14 days; assay type: organism-based; settings: in vivo, 336 h, time 14 day; in short: as §3
[16] = Toxicity in mouse at 300 mg/kg administered as single dose and measured for 14 days; assay type: organism-based; settings: in vivo, 336 h, time 14 day; in short: as §3
[17] = Toxicity in CF-1 mouse assessed as reduction in body weight at 300 to 450 uM/kg, po administered daily for 14 days; assay type: organism-based; settings: in vivo, 336 h, dose 300-450 µM/Kg, time 14 day
In short: (§5)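 Mice were infected with M. tuberculosis H37Rv. From 7 days after infection, test and reference drugs were given daily by oral gavage for 14 days, with a vehicle-only group. Body weight was followed over the course of the experiment.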

[18] = Toxicity in CF-1 mouse assessed as reduction in body weight at 300 uM/kg, po administered daily for 14 days; assay type: organism-based; settings: in vivo, 336 h, time 14 day; in short: as §5
[19] = Toxicity in mouse assessed as effect on lung weight at 300 mg/kg administered as single dose and measured for 14 days; assay type: organism-based; settings: in vivo, 336 h, time 14 day
[20] = Toxicity in mouse assessed as animal death at 300 mg/kg administered as single dose and measured for 14 days; assay type: organism-based; settings: in vivo, 336 h, time 14 day; in short: as §3
[21] = molecular target: T1, Enoyl-[acyl-carrier-protein] reductase [NADH]; test: Binding affinity to Mycobacterium tuberculosis InhA assessed as dissociation constant at 250 uM at 20 degreeC in presence of NADH by fluorescence spectroscopy; in short: as §4

Row | Compound | Activity (Acinetobacter baumannii) | Activity (Staphylococcus aureus) | Ki [1] | CLint scaled at 2 µM [2] | Papp at 5 h, 10 µM [3] | deltaS [4] | deltaH [5] | CC50 at 72 h [6] | IC50 [7] | CC50 at 72 h [8] | selectivity ratio [9] | CC50 at 72 h [10] | selectivity ratio [11] | further results
1 | Cc1cc(Nc2ccc(N3CCCCC3)cc2)c2cc(Cl)ccc2n1 | inactive | inactive | 1.33 µM | 60.5 mL/min/kg | 11.5 ×10⁻⁶ cm/s | -49.8 cal/mol/K | -23.2 kcal/mol | > 20 µM | 1.1 µM | 19.2 µM | 18.2 | 16.4 µM | 21.3 | –
2 | Cc1cc(Nc2ccc(N3CCCCC3)cc2)c2cc(Br)ccc2n1 | inactive | inactive | 0.14 µM | 36.2 mL/min/kg | 3.16 ×10⁻⁶ cm/s | -33.4 cal/mol/K | -18.3 kcal/mol | > 20 µM | 0.23 µM | > 20 µM | 45.7 | 18.3 µM | > 50 | Activity [12]: Non-Toxic; Activity [13]: Active; Kd [14]: 1.34 µM; Activity [15]: Non-Toxic; Activity [16]: Non-Toxic; Activity [17]: Non-Toxic; Activity [18]: Non-Toxic; Activity [19]: Non-Toxic; Activity [20]: Non-Toxic; Kd [21]: 0.47 µM
